Test results as given in ChEMBL document CHEMBL4390647, “Efficient click chemistry towards novel 1H-1,2,3-triazole-tethered 4H-chromene-d-glucose conjugates: Design, synthesis and evaluation of in vitro antibacterial, MRSA and antifungal activities” (Eur J Med Chem, 2019).
Converted amounts (≈) assume the structure as drawn.

How the values were obtained:
Aspergillus flavus = assay: Antifungal activity against Aspergillus flavus ATCC 204304 measured after 72 hrs by agar dilution method; assay type: functional; conditions: ATCC 204304, 72 h
How it was run: (§1)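 Agar dilution on Sabouraud dextrose agar, with compounds at […] to 0.78 μM in twofold steps. Fungal suspensions at 10 CFU/mL as printed were applied to the compound-containing plates. Incubation at 35°C; MIC read after 72 h. Three experiments.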

Escherichia coli = assay: Antibacterial activity against Escherichia coli ATCC 25922 measured after 18 to 20 hrs by microbroth dilution method; assay type: functional
How it was run: (§2)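 Inoculum from a 4–6-h broth adjusted to 0.5 McFarland, final 5 × 10⁵ CFU/mL. Incubation at 35°C for 18–20 h. MIC taken as the lowest concentration giving complete inhibition of visible growth; three experiments.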

Saccharomyces cerevisiae = assay: Antifungal activity against Saccharomyces cerevisiae SH 20 after 72 hrs by agar dilution method; assay type: functional; conditions: SH 20, 72 h; how it was run: as §1
Klebsiella pneumoniae = assay: Antibacterial activity against measured after Klebsiella pneumoniae ATCC 4352 measured after 18 to 20 hrs by microbroth dilution method; assay type: functional; how it was run: as §2
Staphylococcus aureus [1] = assay: Antibacterial activity against Staphylococcus aureus MRSA198 clinical isolate-1 measured after 18 to 20 hrs by microbroth dilution method; assay type: functional; conditions: MRSA198 isolate-1
Staphylococcus aureus [2] = assay: Antibacterial activity against Staphylococcus aureus ATCC 11632 after 18 to 20 hrs by microbroth dilution method; assay type: functional; how it was run: as §2
Salmonella typhimurium = assay: Antibacterial activity against Salmonella typhimurium ATCC 14028 measured after 18 to 20 hrs by microbroth dilution method; assay type: functional, Salmonella enterica subsp. enterica serovar Typhimurium; conditions: Salmonella enterica; how it was run: as §2
Bacillus subtilis = assay: Antibacterial activity against Bacillus subtilis ATCC 11774 after 18 to 20 hrs by microbroth dilution method; assay type: functional; how it was run: as §2
Candida albicans = assay: Antifungal activity against Candida albicans ATCC 7754 after 72 hrs by agar dilution method; assay type: functional; conditions: ATCC 7754, 72 h; how it was run: as §1
Staphylococcus aureus [3] = assay: Antibacterial activity against Staphylococcus aureus MRSA198 clinical isolate-3 measured after 18 to 20 hrs by microbroth dilution method; assay type: functional; conditions: MRSA198 isolate-3
[4] = Cytotoxicity against mouse RAW264.7 cells assessed as growth inhibition at 50 ug/mL after 120 hrs by MTT assay relative to control; assay type: cell-based; conditions: read-out: GI
How it was run: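 RAW 264.7 mouse macrophages were seeded at 25,000 cells/well and left to attach overnight. Compound in DMSO was added from a 200× concentrate, in duplicate wells, to a 50 μg/mL test level; DMSO served as control. Exposure 120 h at 37°C in 5% CO₂. MTT (4 mg/mL in PBS) was added for 4 h, formazan dissolved in DMSO, and absorbance read at 560 nm. Viability expressed as % of untreated cells, mean ± SE of at least three independent experiments.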

[5] = test system: Staphylococcus epidermidis; assay: Antibacterial activity against Staphylococcus epidermidis ATCC 12228 after 18 to 20 hrs by microbroth dilution method; assay type: functional; how it was run: as §2
Pseudomonas aeruginosa = assay: Antibacterial activity against Pseudomonas aeruginosa […] measured after 18 to 20 hrs by microbroth dilution method; assay type: functional; how it was run: as §2
Aspergillus niger = assay: Antifungal activity against Aspergillus niger ATCC 439 measured after 72 hrs by agar dilution method; assay type: functional; conditions: ATCC 439, 72 h; how it was run: as §1
Staphylococcus aureus [6] = assay: Antibacterial activity against Staphylococcus aureus MRSA198 clinical isolate-2 measured after 18 to 20 hrs by microbroth dilution method; assay type: functional; conditions: MRSA198 isolate-2

Compound | MIC (Aspergillus flavus) | MIC (Escherichia coli) | MIC (Saccharomyces cerevisiae) | MIC (Klebsiella pneumoniae) | MIC (Staphylococcus aureus [1]) | MIC (Staphylococcus aureus [2]) | MIC (Salmonella typhimurium) | MIC (Bacillus subtilis) | MIC (Candida albicans) | MIC (Staphylococcus aureus [3]) | inhibition at 120 h, 50 ug/mL [4] | MIC [5] | MIC (Pseudomonas aeruginosa) | MIC (Aspergillus niger) | MIC (Staphylococcus aureus [6])
COc1ccc(C2C(C#N)=C(N)Oc3cc(OCc4cn([C@@H]5O[C@H](COC(C)=O)[C@@H](OC(C)=O)[C@H](OC(C)=O)[C@H]5OC(C)=O)nn4)ccc32)cc1OC (some centres not stated) | 3.12 µM (≈ 2.3 µg/mL) | 6.25 µM (≈ 4.6 µg/mL) | 25 µM (≈ 18.4 µg/mL) | 25 µM (≈ 18.4 µg/mL) | 25 µM (≈ 18.4 µg/mL) | 25 µM (≈ 18.4 µg/mL) | 400 µM (≈ 294 µg/mL) | 25 µM (≈ 18.4 µg/mL) | 6.25 µM (≈ 4.6 µg/mL) | 50 µM (≈ 36.8 µg/mL) | 21.9% | 1.56 µM (≈ 1.15 µg/mL) | 12.5 µM (≈ 9.2 µg/mL) | 200 µM (≈ 147 µg/mL) | 50 µM (≈ 36.8 µg/mL)
CC(=O)OC[C@H]1O[C@@H](n2cc(COc3ccc4c(c3)OC(N)=C(C#N)C4c3ccccc3)nn2)[C@H](OC(C)=O)[C@@H](OC(C)=O)[C@@H]1OC(C)=O (some centres not stated) | 100 µM (≈ 67.6 µg/mL) | 400 µM (≈ 270 µg/mL) | 12.5 µM (≈ 8.45 µg/mL) | 400 µM (≈ 270 µg/mL) | 400 µM (≈ 270 µg/mL) | 200 µM (≈ 135 µg/mL) | 3.12 µM (≈ 2.11 µg/mL) | 400 µM (≈ 270 µg/mL) | 100 µM (≈ 67.6 µg/mL) | 200 µM (≈ 135 µg/mL) | 22.9% | 25 µM (≈ 16.9 µg/mL) | 200 µM (≈ 135 µg/mL) | 6.25 µM (≈ 4.22 µg/mL) | 400 µM (≈ 270 µg/mL)
COc1ccc(C2C(C#N)=C(N)Oc3cc(OCc4cn([C@@H]5O[C@H](COC(C)=O)[C@@H](OC(C)=O)[C@H](OC(C)=O)[C@H]5OC(C)=O)nn4)ccc32)cc1 (some centres not stated) | 12.5 µM (≈ 8.82 µg/mL) | 200 µM (≈ 141 µg/mL) | 12.5 µM (≈ 8.82 µg/mL) |  | 12.5 µM (≈ 8.82 µg/mL) | 25 µM (≈ 17.6 µg/mL) | 1.56 µM (≈ 1.1 µg/mL) | 12.5 µM (≈ 8.82 µg/mL) | 1.56 µM (≈ 1.1 µg/mL) | 12.5 µM (≈ 8.82 µg/mL) | 29.6% | 200 µM (≈ 141 µg/mL) | 100 µM (≈ 70.6 µg/mL) | 200 µM (≈ 141 µg/mL) | 12.5 µM (≈ 8.82 µg/mL)
COc1ccccc1C1C(C#N)=C(N)Oc2cc(OCc3cn([C@@H]4O[C@H](COC(C)=O)[C@@H](OC(C)=O)[C@H](OC(C)=O)[C@H]4OC(C)=O)nn3)ccc21 (some centres not stated) | 400 µM (≈ 282 µg/mL) | 400 µM (≈ 282 µg/mL) | 100 µM (≈ 70.6 µg/mL) | 3.12 µM (≈ 2.2 µg/mL) | 400 µM (≈ 282 µg/mL) | 50 µM (≈ 35.3 µg/mL) | 6.25 µM (≈ 4.41 µg/mL) |  | 200 µM (≈ 141 µg/mL) | 200 µM (≈ 141 µg/mL) | 22.1% | 6.25 µM (≈ 4.41 µg/mL) | 3.12 µM (≈ 2.2 µg/mL) | 1.56 µM (≈ 1.1 µg/mL) | 400 µM (≈ 282 µg/mL)
CC(=O)OC[C@H]1O[C@@H](n2cc(COc3ccc4c(c3)OC(N)=C(C#N)C4c3cccc(Cl)c3)nn2)[C@H](OC(C)=O)[C@@H](OC(C)=O)[C@@H]1OC(C)=O (some centres not stated) | 200 µM (≈ 142 µg/mL) | 6.25 µM (≈ 4.44 µg/mL) | 3.12 µM (≈ 2.22 µg/mL) | 3.12 µM (≈ 2.22 µg/mL) | 3.12 µM (≈ 2.22 µg/mL) | 1.56 µM (≈ 1.11 µg/mL) | 6.25 µM (≈ 4.44 µg/mL) | 6.25 µM (≈ 4.44 µg/mL) | 12.5 µM (≈ 8.88 µg/mL) | 1.56 µM (≈ 1.11 µg/mL) | 17.2% | 12.5 µM (≈ 8.88 µg/mL) | 25 µM (≈ 17.8 µg/mL) | 12.5 µM (≈ 8.88 µg/mL) | 6.25 µM (≈ 4.44 µg/mL)
CC(=O)OC[C@H]1O[C@@H](n2cc(COc3ccc4c(c3)OC(N)=C(C#N)C4c3ccccc3[N+](=O)[O-])nn2)[C@H](OC(C)=O)[C@@H](OC(C)=O)[C@@H]1OC(C)=O (some centres not stated) | 6.25 µM (≈ 4.5 µg/mL) | 50 µM (≈ 36 µg/mL) |  | 400 µM (≈ 288 µg/mL) | 6.25 µM (≈ 4.5 µg/mL) | 6.25 µM (≈ 4.5 µg/mL) |  | 100 µM (≈ 72.1 µg/mL) | 50 µM (≈ 36 µg/mL) | 3.12 µM (≈ 2.25 µg/mL) | 15.4% | 12.5 µM (≈ 9.01 µg/mL) | 400 µM (≈ 288 µg/mL) | 400 µM (≈ 288 µg/mL) | 1.56 µM (≈ 1.12 µg/mL)
COc1ccc(C2C(C#N)=C(N)Oc3cc(OCc4cn([C@@H]5O[C@H](COC(C)=O)[C@@H](OC(C)=O)[C@H](OC(C)=O)[C@H]5OC(C)=O)nn4)ccc32)c(OC)c1 (some centres not stated) |  |  | 50 µM (≈ 36.8 µg/mL) | 12.5 µM (≈ 9.2 µg/mL) | 1.56 µM (≈ 1.15 µg/mL) | 1.56 µM (≈ 1.15 µg/mL) | 50 µM (≈ 36.8 µg/mL) | 50 µM (≈ 36.8 µg/mL) | 12.5 µM (≈ 9.2 µg/mL) | 6.25 µM (≈ 4.6 µg/mL) | 12.4% | 25 µM (≈ 18.4 µg/mL) |  | 400 µM (≈ 294 µg/mL) | 1.56 µM (≈ 1.15 µg/mL)
COc1cc(OC)cc(C2C(C#N)=C(N)Oc3cc(OCc4cn([C@@H]5O[C@H](COC(C)=O)[C@@H](OC(C)=O)[C@H](OC(C)=O)[C@H]5OC(C)=O)nn4)ccc32)c1 (some centres not stated) | 50 µM (≈ 36.8 µg/mL) | 100 µM (≈ 73.6 µg/mL) | 6.25 µM (≈ 4.6 µg/mL) | 100 µM (≈ 73.6 µg/mL) | 400 µM (≈ 294 µg/mL) | 100 µM (≈ 73.6 µg/mL) | 50 µM (≈ 36.8 µg/mL) | 50 µM (≈ 36.8 µg/mL) | 25 µM (≈ 18.4 µg/mL) | 200 µM (≈ 147 µg/mL) | 19.5% | 3.12 µM (≈ 2.3 µg/mL) |  | 100 µM (≈ 73.6 µg/mL) | 400 µM (≈ 294 µg/mL)
